Measurements collected from several papers.
Compare with care: the assays were run in different laboratories.
Effect on: thermal stability
Method: DSF
GAK: Cyclin-G-associated kinase (GAK, Homo sapiens, UniProt O14976)
DCLK1: Serine/threonine-protein kinase DCLK1 (DCLK1, Homo sapiens, UniProt O15075)
SIRT2: NAD-dependent protein deacetylase sirtuin-2 (SIRT2, Homo sapiens, UniProt Q8IXJ6)
lecA: PA-I galactophilic lectin (lecA, Pseudomonas aeruginosa, UniProt Q05097)

Compound | target | concentration | ΔTm [°C]
COc1ccc2nccc(Nc3cc(OC)c(OC)c(OC)c3)c2c1 | GAK | 10 µM | 6
Cn1c2c(c3ccc(Cl)c(Cl)c31)C(C#N)C1(CCCC1)NC2=O (centres unmarked) | DCLK1 | 10 µM | 0
COCCn1cc(COc2cccc(Cc3cnc(NC(=O)CSc4nc(-c5ccccc5)cc(-c5ccccc5)n4)s3)c2)nn1 | SIRT2 | 25 µM | 1.4
Cn1c2c(c3ccc(Cl)c(Cl)c31)C(C#N)C(C)(C)NC2=O (centres unmarked) | DCLK1 | 10 µM | 0.4
O=C(c1ccccc1)c1ccc(O)c(O)c1 | lecA | 4 mM | 0.4
Cc1ccc(Cn2cc(COc3cccc(Cc4cnc(NC(=O)CSc5nc(C)cc(C)n5)s4)c3)nn2)cc1 | SIRT2 | 25 µM | 5.35
Cc1ccc(O)c(O)c1 | lecA | 4 mM | -11
FC(F)(F)c1ccc2nccc(Nc3cccc(I)c3)c2c1 | GAK | 10 µM | 2.6
